Several values for one entry are separate records, joined by “and”; a condition that tells them apart may be missing. Equal values may be shown once.
Legend:
[1] = target: T1, h12-LOX (Homo sapiens, UniProt P18054); test: Product analysis of h12-LOX reactions; assay type: biochemical; conditions: h12-LOX + 1 μM 14S-HpDHA, 60 min, pH 8.0, ambient O2
T1 sequence (P18054 1-663): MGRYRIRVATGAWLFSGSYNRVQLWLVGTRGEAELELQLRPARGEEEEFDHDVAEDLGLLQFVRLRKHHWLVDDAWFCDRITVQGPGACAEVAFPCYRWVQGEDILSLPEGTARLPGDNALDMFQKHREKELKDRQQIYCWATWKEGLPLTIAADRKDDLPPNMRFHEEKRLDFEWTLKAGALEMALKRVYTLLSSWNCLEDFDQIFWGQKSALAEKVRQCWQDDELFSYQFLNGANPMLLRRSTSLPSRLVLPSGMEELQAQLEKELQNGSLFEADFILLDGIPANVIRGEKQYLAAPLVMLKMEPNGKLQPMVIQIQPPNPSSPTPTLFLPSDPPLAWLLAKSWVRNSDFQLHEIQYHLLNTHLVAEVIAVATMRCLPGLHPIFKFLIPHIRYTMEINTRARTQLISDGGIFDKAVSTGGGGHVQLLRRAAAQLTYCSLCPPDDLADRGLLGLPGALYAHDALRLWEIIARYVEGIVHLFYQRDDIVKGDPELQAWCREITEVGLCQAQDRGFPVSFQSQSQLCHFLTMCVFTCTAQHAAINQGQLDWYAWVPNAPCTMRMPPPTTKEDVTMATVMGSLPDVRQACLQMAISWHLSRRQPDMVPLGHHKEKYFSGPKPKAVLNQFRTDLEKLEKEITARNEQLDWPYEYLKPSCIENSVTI
How it was run: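 h15-LOX-1 (0.125 μM, pH 7.5) or h12-LOX (0.300 μM, pH 8.0) was reacted in 25 mM HEPES at room temperature under ambient O2. Substrates were 10 μM DHA for 1 min (monitored at 234 nm) or 1 μM 14S-HpDHA for 20 min (h15-LOX-1) or 1 h (h12-LOX) (monitored at 270 nm). Reactions were quenched with acetic acid, spiked with d5-maresin-1, extracted into DCM and background-subtracted against a no-enzyme control. Split samples were run with or without trimethyl phosphite reduction. Products were identified by C18 LC-MS/MS (qTOF), N = 3.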

[2] = target: T2, h15-LOX-1 (Homo sapiens, UniProt P16050); test: Allosteric modulation of 14S-HpDHA epoxidation by h15-LOX-1; assay type: biochemical
T2 sequence (P16050 1-662): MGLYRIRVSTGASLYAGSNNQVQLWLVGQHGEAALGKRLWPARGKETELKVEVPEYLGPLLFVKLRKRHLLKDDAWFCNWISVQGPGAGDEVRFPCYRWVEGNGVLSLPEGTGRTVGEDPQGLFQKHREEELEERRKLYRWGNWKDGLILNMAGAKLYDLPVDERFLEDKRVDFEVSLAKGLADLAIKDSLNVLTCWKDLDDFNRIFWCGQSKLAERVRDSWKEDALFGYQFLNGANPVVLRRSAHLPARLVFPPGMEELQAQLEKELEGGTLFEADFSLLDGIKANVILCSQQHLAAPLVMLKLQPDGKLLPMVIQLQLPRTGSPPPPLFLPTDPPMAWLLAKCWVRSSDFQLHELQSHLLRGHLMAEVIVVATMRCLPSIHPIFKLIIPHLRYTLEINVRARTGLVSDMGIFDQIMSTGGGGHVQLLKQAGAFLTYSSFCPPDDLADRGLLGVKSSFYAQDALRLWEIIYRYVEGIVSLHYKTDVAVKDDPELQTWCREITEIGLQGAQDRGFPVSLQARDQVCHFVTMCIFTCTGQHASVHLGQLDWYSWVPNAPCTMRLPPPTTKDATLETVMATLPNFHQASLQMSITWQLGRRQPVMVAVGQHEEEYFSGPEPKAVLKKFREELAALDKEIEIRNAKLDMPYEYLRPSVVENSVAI
How it was run: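 Recombinant human h15-LOX-1 (0.125 μM, 25 mM HEPES pH 7.5, 20 min) or h12-LOX (0.3 μM, pH 8.0, 1 h) reacted at room temperature with 1 μM 14S-HpDHA while oxylipin modulator was titrated (1–100 μM), or with 14S-HpDHA varied alone (1–50 μM). Products were reduced and analysed by LC-MS. Dehydration (epoxide) versus oxygenation product percentages were calculated, N = 3.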

[3] = tested on: human platelets; test: Collagen-stimulated platelet aggregation; assay type: cell-based; conditions: ≥1 μM, 10 min incubation, collagen 0.25 μg/mL
How it was run: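 Washed human platelets were isolated by serial centrifugation and resuspended in Tyrode's buffer at 3 × 10^8/mL. They were preincubated with test compound (1–10 μM) for 10 min at 37 °C, then stimulated with 0.25 μg/mL collagen while stirring at 1100 rpm. Maximum aggregation was read as the light-transmittance change, mean ± SEM of 3–5 independent experiments. Comparison versus vehicle used one-way ANOVA with Dunnett's test.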

[4] = target: T2, h15-LOX-1; test: Steady-state kinetics of h15-LOX-1
[5] = h15-LOX-1 + substrate, 25 mM HEPES pH 7.5, RT

In the case of `CC/C=C\C/C=C\C[C@@H](/C=C/C=C\C/C=C\C/C=C\CCC(=O)O)OO` [14S-HpDHA, 14S-hydroperoxy-4Z,7Z,10Z,12E,16Z,19Z-docosahexaenoic acid], the “product profile: 7S,14S-EZE-diHpDHA” value [1] is reported as 12% and 12 ± 2%, the “product profile: 13S,14S-epoxy-DHA (detected as 7S/R,14S-EEE-diHDHA)” value [1] is reported as 76% and 76 ± 11% and the “product profile: 14S,20-diHpDHA” value [1] is reported as 13% and 13 ± 9%. For the same compound, the “7S,14S-EZE-diHDHA (oxygenation product)” value ([2]; h15-LOX-1, 14S-HpDHA at high concentration (50 μM)) was 76 ± 0.5%, the “7R/S,14S-EEE-diHDHA (epoxide degradation product)” value ([2]; h15-LOX-1, 14S-HpDHA at low concentration (1 μM)) was 71 ± 11% and the “reduction in aggregation compared to vehicle control” value [3] was greater than 90%. The kcat ([4]; h15-LOX-1) was 2e+06 ± 40000 M⁻¹ s⁻¹, the “13S,14S-epoxy-DHA biosynthetic flux” value ([4]; h15-LOX-1 + 14S-HpDHA, B.F. = kcat/KM * % product) was 0.078 and the Km [4, 5] was 18 ± 1 µM. The kcat [4, 5] was 2.0 ± 0.04 s⁻¹, the “fold difference of kcat/KM” value ([4]; h15-LOX-1, kcat/KM of enzyme with DHA set to 1 (Table 5)) was −3.2 and the “kcat of h15-LOX-1 greater than that of h12-LOX” value ([4]; substrate 14S-HpDHA) was roughly 10 fold.

Reference: PMC7729281 (Biochemistry, 2020)
